Laboratory results reported in ChEMBL document CHEMBL3526048, “In vitro metabolism of rivoglitazone, a novel peroxisome proliferator-activated receptor γ agonist, in rat, monkey, and human liver microsomes and freshly isolated hepatocytes” (Drug Metab Dispos, 2011).

Tests used:
Format in all cases: ADME
[1] = target: Cytochrome P450 2C19 (Homo sapiens, UniProt P33261); test: Activity of human CYP2C19 expressed in microsomes isolated from baculovirus infected insect cell assessed as enzyme-mediated compound formation treated with [14C]-rivoglitazone at 20 uM after 2 hrs by radio-HPLC/LC-MS/MS analysis in presence of NADPH-generating system
Chain of Cytochrome P450 2C19 (P33261 whole entry): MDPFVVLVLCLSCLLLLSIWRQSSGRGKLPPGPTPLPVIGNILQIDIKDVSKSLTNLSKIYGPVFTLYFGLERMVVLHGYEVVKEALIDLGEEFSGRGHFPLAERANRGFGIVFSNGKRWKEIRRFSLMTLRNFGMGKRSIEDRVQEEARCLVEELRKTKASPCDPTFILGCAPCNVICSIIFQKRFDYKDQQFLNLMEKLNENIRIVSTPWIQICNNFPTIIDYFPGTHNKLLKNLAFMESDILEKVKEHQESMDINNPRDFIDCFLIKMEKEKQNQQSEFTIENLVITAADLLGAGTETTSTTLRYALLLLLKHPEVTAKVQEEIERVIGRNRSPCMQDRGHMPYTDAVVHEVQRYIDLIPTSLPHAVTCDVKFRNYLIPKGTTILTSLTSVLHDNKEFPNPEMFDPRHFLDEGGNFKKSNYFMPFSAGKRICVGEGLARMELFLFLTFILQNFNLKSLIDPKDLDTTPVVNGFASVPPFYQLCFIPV
In short: (§1)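 Baculovirus/insect-cell microsomes expressing single human CYPs, 1 mg/ml protein, with 50 mM potassium phosphate (pH 7.4) or 100 mM Tris-HCl (pH 7.5). NADPH-generating system: 2 mM NADP⁺, 20 mM glucose 6-phosphate, 2 units/ml G6PDH, 10 mM MgCl₂. [¹⁴C]rivoglitazone at 20 μM, 2 h at 37°C with shaking. Control used insect-cell control supersomes. Stopped with acetonitrile; supernatant concentrated under nitrogen; metabolites analysed by radio-HPLC, LC-MS and LC-MS/MS.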

[2] = target: T1, Cytochrome P450 1A2 (Homo sapiens, UniProt P05177); test: (§2) Activity of human CYP1A2 expressed in microsomes isolated from baculovirus infected insect cell assessed as enzyme-mediated 2-hydroxy-3-(4-((6-methoxy-1-methyl-1H-benzo[d]imidazol-2-yl)methoxy)phenyl)propanamide formation at 20 uM after 2 hrs by radio-HPLC/LC-MS/MS analysis in presence of NADPH-generating system and NADPH-generating system/SAM; in short: as §1
T1 sequence (P05177 whole entry): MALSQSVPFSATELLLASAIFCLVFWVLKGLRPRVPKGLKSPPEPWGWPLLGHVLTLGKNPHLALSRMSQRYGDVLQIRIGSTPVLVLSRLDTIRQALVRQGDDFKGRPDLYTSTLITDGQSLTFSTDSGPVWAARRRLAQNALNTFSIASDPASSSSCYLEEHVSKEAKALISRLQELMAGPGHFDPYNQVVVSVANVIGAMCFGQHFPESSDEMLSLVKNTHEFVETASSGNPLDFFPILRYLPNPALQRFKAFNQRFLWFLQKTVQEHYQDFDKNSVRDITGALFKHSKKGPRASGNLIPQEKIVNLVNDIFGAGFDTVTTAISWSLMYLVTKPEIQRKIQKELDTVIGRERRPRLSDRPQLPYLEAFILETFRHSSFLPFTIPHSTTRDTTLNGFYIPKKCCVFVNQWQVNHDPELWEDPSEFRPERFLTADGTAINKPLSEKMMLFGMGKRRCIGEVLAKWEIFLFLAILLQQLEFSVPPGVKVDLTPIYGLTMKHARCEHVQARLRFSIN

[3] = target: T1, Cytochrome P450 1A2; test: Activity of human CYP1A2 expressed in microsomes isolated from baculovirus infected insect cell assessed as enzyme-mediated 3-(4-((6-methoxy-1-methyl-1H-benzo[d]imidazol-2-yl)methoxy)phenyl)-2-(methylsulfinyl)propanamide formation at 20 uM after 2 hrs by radio-HPLC/LC-MS/MS analysis in presence of NADPH-generating system/SAM
[4] = target: Cytochrome P450 3A4 (Homo sapiens, UniProt P08684); test: as §2, with “CYP3A4” for “CYP1A2”
Chain of Cytochrome P450 3A4 (P08684 whole entry): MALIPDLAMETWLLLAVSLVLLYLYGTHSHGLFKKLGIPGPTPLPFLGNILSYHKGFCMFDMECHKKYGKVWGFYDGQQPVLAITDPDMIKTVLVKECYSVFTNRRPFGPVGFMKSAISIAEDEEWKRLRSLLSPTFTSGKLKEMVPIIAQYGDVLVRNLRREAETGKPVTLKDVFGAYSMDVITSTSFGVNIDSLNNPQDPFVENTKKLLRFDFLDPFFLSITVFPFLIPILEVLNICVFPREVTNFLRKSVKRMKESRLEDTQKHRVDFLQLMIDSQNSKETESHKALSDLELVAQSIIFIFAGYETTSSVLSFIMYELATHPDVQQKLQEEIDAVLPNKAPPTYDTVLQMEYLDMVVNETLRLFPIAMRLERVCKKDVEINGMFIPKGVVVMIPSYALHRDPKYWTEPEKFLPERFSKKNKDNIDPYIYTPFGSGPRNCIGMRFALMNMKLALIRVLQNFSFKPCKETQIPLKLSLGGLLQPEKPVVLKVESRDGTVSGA

[5] = target: T1, Cytochrome P450 1A2; test: Activity of human CYP1A2 expressed in microsomes isolated from baculovirus infected insect cell assessed as enzyme-mediated 2-mercapto-3-(4-((6-methoxy-1-methyl-1H-benzo[d]imidazol-2-yl)methoxy)phenyl)propanoic acid formation at 20 uM after 2 hrs by radio-HPLC/LC-MS/MS analysis in presence of NADPH-generating system; in short: as §1
[6] = target: T2, UDP-glucuronosyltransferase 1A3 (Homo sapiens, UniProt P35503); test: as §2, with “human UGT1A3” for “human CYP1A2”, “after 4” for “after 2”, “system/SAM in presence of UDPGA and UDPGA/SAM” for “system/SAM”
T2 sequence (P35503 whole entry): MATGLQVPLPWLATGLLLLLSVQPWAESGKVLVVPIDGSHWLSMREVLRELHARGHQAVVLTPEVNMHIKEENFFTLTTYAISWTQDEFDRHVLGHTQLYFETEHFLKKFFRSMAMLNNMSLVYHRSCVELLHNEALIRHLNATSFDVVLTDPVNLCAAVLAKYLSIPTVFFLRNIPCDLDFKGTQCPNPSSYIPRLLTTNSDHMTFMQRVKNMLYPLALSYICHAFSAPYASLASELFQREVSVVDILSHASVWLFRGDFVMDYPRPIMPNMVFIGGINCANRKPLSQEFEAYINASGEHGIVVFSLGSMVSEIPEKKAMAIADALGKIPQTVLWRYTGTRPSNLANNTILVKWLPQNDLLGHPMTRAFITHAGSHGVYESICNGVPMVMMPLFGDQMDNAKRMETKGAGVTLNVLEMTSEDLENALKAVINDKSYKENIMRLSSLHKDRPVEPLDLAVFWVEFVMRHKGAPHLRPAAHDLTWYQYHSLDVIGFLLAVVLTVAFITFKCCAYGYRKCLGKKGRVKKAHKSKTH

[7] = target: Cytochrome P450 3A5 (Homo sapiens, UniProt P20815); test: Activity of human CYP3A5 expressed in microsomes isolated from baculovirus infected insect cell assessed as enzyme-mediated (2S,3S,4S,5R,6R)-6-((1-carboxy-2-(4-((6-methoxy-1-methyl-1H-benzo[d]imidazol-2-yl)methoxy)phenyl)ethylthio)carbonylamino)-3,4,5-trihydroxytetrahydro-2H-pyran-2-carboxylic acid formation at 20 uM after 2 hrs by radio-HPLC/LC-MS/MS analysis in presence of NADPH-generating system/SAM
Chain of Cytochrome P450 3A5 (P20815 whole entry): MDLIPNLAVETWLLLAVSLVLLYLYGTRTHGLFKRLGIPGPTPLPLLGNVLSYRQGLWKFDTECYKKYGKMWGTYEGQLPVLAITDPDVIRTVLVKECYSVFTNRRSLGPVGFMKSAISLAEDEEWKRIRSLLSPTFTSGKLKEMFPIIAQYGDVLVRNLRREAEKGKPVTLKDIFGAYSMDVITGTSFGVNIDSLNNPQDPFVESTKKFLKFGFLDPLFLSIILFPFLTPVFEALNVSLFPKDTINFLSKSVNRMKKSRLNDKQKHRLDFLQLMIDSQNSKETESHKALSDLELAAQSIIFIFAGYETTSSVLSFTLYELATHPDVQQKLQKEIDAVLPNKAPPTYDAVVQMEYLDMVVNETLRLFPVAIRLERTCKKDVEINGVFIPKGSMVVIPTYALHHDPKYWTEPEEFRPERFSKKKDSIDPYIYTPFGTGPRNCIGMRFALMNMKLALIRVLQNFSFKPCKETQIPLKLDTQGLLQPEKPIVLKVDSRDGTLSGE

[8] = tested on: Liver microsome; test: Drug metabolism in human liver microsomes assessed as formation of (2S,3S,4S,5R,6R)-6-((1-carboxy-2-(4-((6-methoxy-1-methyl-1H-benzo[d]imidazol-2-yl)methoxy)phenyl)ethylthio)carbonylamino)-3,4,5-trihydroxytetrahydro-2H-pyran-2-carboxylic acid at 20 uM after 4 hrs by radio-HPLC/LC-MS/MS analysis in presence of UDPGA and UDPGA/SAM
[9] = target: T3, UDP-glucuronosyltransferase 2B17 (Homo sapiens, UniProt O75795); test: Activity of human UGT2B17 expressed in microsomes isolated from baculovirus infected insect cell assessed as enzyme-mediated (2S,3S,4S,5R,6R)-3,4,5-trihydroxy-6-(5-(4-((6-methoxy-1-methyl-1H-benzo[d]imidazol-2-yl)methoxy)benzyl)-2,4-dioxothiazolidin-3-yl)tetrahydro-2H-pyran-2-carboxylic acid formation at 20 uM after 4 hrs by radio-HPLC/LC-MS/MS analysis in presence of UDPGA
T3 sequence (O75795 whole entry): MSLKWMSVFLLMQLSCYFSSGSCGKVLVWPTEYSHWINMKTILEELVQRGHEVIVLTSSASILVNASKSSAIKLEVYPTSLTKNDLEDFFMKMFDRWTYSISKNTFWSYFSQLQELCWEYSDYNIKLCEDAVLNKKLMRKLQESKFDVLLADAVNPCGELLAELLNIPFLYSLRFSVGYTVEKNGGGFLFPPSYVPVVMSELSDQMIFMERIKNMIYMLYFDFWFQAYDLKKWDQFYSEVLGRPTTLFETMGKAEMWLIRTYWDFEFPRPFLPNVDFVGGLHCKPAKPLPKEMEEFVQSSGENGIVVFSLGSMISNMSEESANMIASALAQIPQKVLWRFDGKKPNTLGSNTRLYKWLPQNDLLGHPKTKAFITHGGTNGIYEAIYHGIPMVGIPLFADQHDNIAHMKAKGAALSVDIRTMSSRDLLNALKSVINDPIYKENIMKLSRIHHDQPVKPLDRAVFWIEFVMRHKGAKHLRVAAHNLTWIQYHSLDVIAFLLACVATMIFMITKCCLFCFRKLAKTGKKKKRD

[10] = tested on: Liver microsome; test: Drug metabolism in Sprague-Dawley rat liver microsomes assessed as formation of 3-(4-((6-methoxy-1-methyl-1H-benzo[d]imidazol-2-yl)methoxy)phenyl)-2-(methylthio)propanoic acid at 20 uM after 2 to 4 hrs by radio-HPLC/LC-MS/MS analysis in presence of NADPH-generating system/SAM and UDPGA/SAM

| Compound | Drug metabolism [1] | Drug metabolism [2] | Drug metabolism [3] | Drug metabolism [4] | Drug metabolism [5] | Drug metabolism [6] | Drug metabolism [7] | Drug metabolism [8] | Drug metabolism [9] | Drug metabolism [10] |
| --- | --- | --- | --- | --- | --- | --- | --- | --- | --- | --- |
| COc1ccc2nc(COc3ccc(CC(S)C(=O)O)cc3)n(C)c2c1 (stereo not given) | metabolite_detected | – | – | – | – | – | – | – | – | – |
| COc1ccc2nc(COc3ccc(C[14CH]4SC(=O)NC4=O)cc3)n(C)c2c1.Cl (racemic) | – | metabolite_detected | metabolite_not_detected | metabolite_detected | metabolite_detected | metabolite_not_detected | metabolite_not_detected | metabolite_detected | metabolite_not_detected | metabolite_detected |
